# Measured values taken from ChEMBL document CHEMBL1153560, “In vitro activities of doripenem and six comparator drugs against 423 aerobic and anaerobic bacterial isolates from infected diabetic foot wounds” (2008).
# Columns and labels:
# Type in all cases: functional
# [1] = test system: Peptostreptococcus anaerobius; assay: Antibacterial activity against Peptostreptococcus anaerobius isolated from patient with diabetic foot infection after 44 to 48 hrs by agar dilution method
# Method in brief: (§1)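 CLSI M11-A7 agar dilution: serial twofold drug dilutions made on the test day and added to molten agar. Spots of 10^5 CFU were applied by replicator, with drug-free control plates inoculated before and after each set. Incubation was 44 to 48 h at 37°C in an anaerobic chamber. MIC was the lowest concentration giving no growth or a marked change in growth versus controls.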
# [2] = test system: Parabacteroides distasonis; assay: Antibacterial activity against Parabacteroides distasonis isolated from patient with diabetic foot infection after 44 to 48 hrs by agar dilution method; method in brief: as §1
# [3] = test system: Phocaeicola vulgatus; assay: Antibacterial activity against Bacteroides vulgatus isolated from patient with diabetic foot infection assessed as percent resistant isolates after 44 to 48 hrs by agar dilution method
# Method in brief: (§2)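 Agar dilution per CLSI M11-A7. Twofold drug dilutions made on the test day and added to molten agar. Replicator-applied inoculum of 10^5 CFU/spot. Drug-free control plates inoculated before and after each drug set. Incubation at 37°C for 44 to 48 h, anaerobic chamber. MIC taken as the lowest concentration giving no growth or a marked change in growth versus controls.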
# [4] = test system: Clostridium malenominatum; assay: Antibacterial activity against Clostridium malenominatum isolated from patient with diabetic foot infection assessed as percent resistant isolates after 44 to 48 hrs by agar dilution method; method in brief: as §2
# [5] = test system: Anaerococcus vaginalis; assay: Antibacterial activity against Anaerococcus vaginalis isolated from patient with diabetic foot infection assessed as percent resistant isolates after 44 to 48 hrs by agar dilution method; method in brief: as §2
# [6] = test system: Finegoldia magna; assay: Antibacterial activity against Finegoldia magna isolated from patient with diabetic foot infection assessed as percent resistant isolates after 44 to 48 hrs by agar dilution method; method in brief: as §2
# [7] = test system: Bacteroides caccae; assay: Antibacterial activity against Bacteroides caccae isolated from patient with diabetic foot infection after 44 to 48 hrs by agar dilution method; method in brief: as §1
# [8] = test system: Bacteroides thetaiotaomicron; assay: Antibacterial activity against Bacteroides thetaiotaomicron isolated from patient with diabetic foot infection assessed as percent resistant isolates after 44 to 48 hrs by agar dilution method; method in brief: as §2
# [9] = test system: Enterocloster clostridioformis; assay: Antibacterial activity against Clostridium clostridioforme isolated from patient with diabetic foot infection after 44 to 48 hrs by agar dilution method; method in brief: as §1
# [10] = test system: Peptoniphilus asaccharolyticus; assay: Antibacterial activity against Peptoniphilus asaccharolyticus isolated from patient with diabetic foot infection after 44 to 48 hrs by agar dilution method; method in brief: as §1
# [11] = test system: Lacrimispora sphenoides; assay: Antibacterial activity against Clostridium sphenoides isolated from patient with diabetic foot infection assessed as percent resistant isolates after 44 to 48 hrs by agar dilution method; method in brief: as §2
# [12] = test system: Clostridium cadaveris; assay: Antibacterial activity against Clostridium cadaveris isolated from patient with diabetic foot infection after 44 to 48 hrs by agar dilution method; method in brief: as §1
# [13] = test system: Bacteroides stercoris; assay: Antibacterial activity against Bacteroides stercoris isolated from patient with diabetic foot infection assessed as percent resistant isolates after 44 to 48 hrs by agar dilution method; method in brief: as §2
# [14] = test system: Parvimonas micra; assay: Antibacterial activity against Peptostreptococcus micros isolated from patient with diabetic foot infection after 44 to 48 hrs by agar dilution method; method in brief: as §1
# [15] = test system: Finegoldia magna; assay: Antibacterial activity against Finegoldia magna isolated from patient with diabetic foot infection after 44 to 48 hrs by agar dilution method; method in brief: as §1
# [16] = test system: Bacteroides thetaiotaomicron; assay: Antibacterial activity against Bacteroides thetaiotaomicron isolated from patient with diabetic foot infection after 44 to 48 hrs by agar dilution method; method in brief: as §1
# [17] = test system: Parabacteroides merdae; assay: Antibacterial activity against Parabacteroides merdae isolated from patient with diabetic foot infection assessed as percent resistant isolates after 44 to 48 hrs by agar dilution method; method in brief: as §2
# [18] = test system: Porphyromonas asaccharolytica; assay: Antibacterial activity against Porphyromonas asaccharolyticus isolated from patient with diabetic foot infection after 44 to 48 hrs by agar dilution method; method in brief: as §1
# [19] = test system: Bacteroides fragilis; assay: Antibacterial activity against Bacteroides fragilis isolated from patient with diabetic foot infection after 44 to 48 hrs by agar dilution method; method in brief: as §1
# [20] = test system: Enterocloster clostridioformis; assay: Antibacterial activity against Clostridium clostridioforme isolated from patient with diabetic foot infection assessed as percent resistant isolates after 44 to 48 hrs by agar dilution method; method in brief: as §2
# [21] = test system: Bacteroides fragilis; assay: Antibacterial activity against Bacteroides fragilis isolated from patient with diabetic foot infection assessed as percent resistant isolates after 44 to 48 hrs by agar dilution method; method in brief: as §2
# [22] = test system: Prevotella bivia; assay: Antibacterial activity against Prevotella bivia isolated from patient with diabetic foot infection assessed as percent resistant isolates after 44 to 48 hrs by agar dilution method; method in brief: as §2
# [23] = test system: Cutibacterium acnes; assay: Antibacterial activity against Propionibacterium acnes isolated from patient with diabetic foot infection after 44 to 48 hrs by agar dilution method; method in brief: as §1
# [24] = test system: Phocaeicola vulgatus; assay: Antibacterial activity against Bacteroides vulgatus isolated from patient with diabetic foot infection after 44 to 48 hrs by agar dilution method; method in brief: as §1
# [25] = test system: Bacteroides caccae; assay: Antibacterial activity against Bacteroides caccae isolated from patient with diabetic foot infection assessed as percent resistant isolates after 44 to 48 hrs by agar dilution method; method in brief: as §2
# [26] = test system: Anaerococcus prevotii; assay: Antibacterial activity against Anaerococcus prevotii isolated from patient with diabetic foot infection after 44 to 48 hrs by agar dilution method; method in brief: as §1
# [27] = test system: Prevotella bivia; assay: Antibacterial activity against Prevotella bivia isolated from patient with diabetic foot infection after 44 to 48 hrs by agar dilution method; method in brief: as §1
# [28] = test system: [Clostridium] innocuum; assay: Antibacterial activity against Clostridium innocuum isolated from patient with diabetic foot infection after 44 to 48 hrs by agar dilution method; method in brief: as §1
# [29] = test system: Bacteroides ovatus; assay: Antibacterial activity against Bacteroides ovatus isolated from patient with diabetic foot infection assessed as percent resistant isolates after 44 to 48 hrs by agar dilution method; method in brief: as §2
# [30] = test system: Clostridium malenominatum; assay: Antibacterial activity against Clostridium malenominatum isolated from patient with diabetic foot infection after 44 to 48 hrs by agar dilution method; method in brief: as §1
# [31] = test system: Lacrimispora sphenoides; assay: Antibacterial activity against Clostridium sphenoides isolated from patient with diabetic foot infection after 44 to 48 hrs by agar dilution method; method in brief: as §1
# [32] = test system: Peptoniphilus asaccharolyticus; assay: Antibacterial activity against Peptoniphilus asaccharolyticus isolated from patient with diabetic foot infection assessed as percent resistant isolates after 44 to 48 hrs by agar dilution method; method in brief: as §2
# [33] = test system: Anaerococcus vaginalis; assay: Antibacterial activity against Anaerococcus vaginalis isolated from patient with diabetic foot infection after 44 to 48 hrs by agar dilution method; method in brief: as §1
# [34] = test system: Porphyromonas asaccharolytica; assay: Antibacterial activity against Porphyromonas asaccharolyticus isolated from patient with diabetic foot infection assessed as percent resistant isolates after 44 to 48 hrs by agar dilution method; method in brief: as §2
# [35] = test system: [Clostridium] innocuum; assay: Antibacterial activity against Clostridium innocuum isolated from patient with diabetic foot infection assessed as percent resistant isolates after 44 to 48 hrs by agar dilution method; method in brief: as §2
# [36] = test system: Porphyromonas somerae; assay: Antibacterial activity against Porphyromonas somerae isolated from patient with diabetic foot infection assessed as percent resistant isolates after 44 to 48 hrs by agar dilution method; method in brief: as §2
# [37] = test system: Bacteroides ovatus; assay: Antibacterial activity against Bacteroides ovatus isolated from patient with diabetic foot infection after 44 to 48 hrs by agar dilution method; method in brief: as §1
compound,measurement,setting,value
C[C@@H](O)[C@H]1C(=O)N2C(C(=O)O)=C(S[C@@H]3CN[C@H](C(=O)Nc4cccc(C(=O)O)c4)C3)[C@H](C)[C@H]12 [ERTAPENEM],MIC50,[1],0.25 µg/mL
same,MIC90,[1],0.5 µg/mL
same,MIC50,[2],1 µg/mL
same,MIC90,[2],2 µg/mL
same,Activity,[3],0%
same,Activity,[4],0%
same,Activity,[5],0%
same,Activity,[6],0%
same,MIC50,[7],1 µg/mL
same,MIC90,[7],2 µg/mL
same,Activity,[8],0%
same,MIC50,[9],0.25 µg/mL
same,MIC90,[9],2 µg/mL
same,MIC50,[10],≤ 0.015 µg/mL
same,MIC90,[10],0.25 µg/mL
same,Activity,[11],0%
same,MIC50,[12],0.25 µg/mL
same,MIC90,[12],2 µg/mL
same,Activity,[13],0%
same,MIC50,[14],0.25 µg/mL
same,MIC90,[14],0.5 µg/mL
same,MIC50,[15],0.06 µg/mL
same,MIC90,[15],0.125 µg/mL
same,MIC50,[16],1 µg/mL
same,MIC90,[16],2 µg/mL
same,Activity,[17],0%
same,MIC50,[18],≤ 0.015 µg/mL
same,MIC90,[18],0.06 µg/mL
same,MIC50,[19],0.25 µg/mL
same,MIC90,[19],1 µg/mL
same,Activity,[20],0%
same,Activity,[21],0%
same,Activity,[22],0%
same,MIC50,[23],0.125 µg/mL
same,MIC90,[23],0.25 µg/mL
same,MIC50,[24],1 µg/mL
same,MIC90,[24],2 µg/mL
same,Activity,[25],0%
same,MIC50,[26],0.125 µg/mL
same,MIC90,[26],0.25 µg/mL
same,MIC50,[27],0.25 µg/mL
same,MIC90,[27],0.5 µg/mL
same,MIC50,[28],0.25 µg/mL
same,MIC90,[28],2 µg/mL
same,Activity,[29],0%
same,MIC50,[30],0.25 µg/mL
same,MIC90,[30],2 µg/mL
same,MIC50,[31],0.25 µg/mL
same,MIC90,[31],2 µg/mL
same,Activity,[32],0%
same,MIC50,[33],0.125 µg/mL
same,MIC90,[33],0.25 µg/mL
same,Activity,[34],0%
same,Activity,[35],0%
same,Activity,[36],0%
same,MIC50,[37],1 µg/mL
same,MIC90,[37],2 µg/mL
C[C@@H](O)[C@H]1C(=O)N2C(C(=O)O)=C(SCCNC=N)C[C@H]12 [IMIPENEM ANHYDROUS],MIC50,[1],0.03 µg/mL
same,MIC90,[1],0.06 µg/mL
same,MIC50,[2],0.5 µg/mL
same,MIC90,[2],1 µg/mL
same,Activity,[3],0%
same,Activity,[4],0%
same,Activity,[5],0%
same,Activity,[6],0%
same,MIC50,[7],0.5 µg/mL
same,MIC90,[7],1 µg/mL
same,Activity,[8],0%
same,MIC50,[9],0.25 µg/mL
same,MIC90,[9],2 µg/mL
same,MIC50,[10],≤ 0.015 µg/mL
same,MIC90,[10],0.03 µg/mL
same,Activity,[11],0%
same,MIC50,[12],0.25 µg/mL
same,MIC90,[12],2 µg/mL
same,Activity,[13],0%
same,MIC50,[14],0.03 µg/mL
same,MIC90,[14],0.06 µg/mL
same,MIC50,[15],0.03 µg/mL
same,MIC90,[15],0.06 µg/mL
same,MIC50,[16],0.5 µg/mL
same,MIC90,[16],1 µg/mL
same,Activity,[17],0%
same,MIC50,[18],< 0.015 µg/mL
same,MIC90,[18],≤ 0.015 µg/mL
same,MIC50,[19],0.125 µg/mL
same,MIC90,[19],0.125 µg/mL
same,Activity,[20],0%
same,Activity,[21],0%
same,Activity,[22],0%
same,MIC50,[23],≤ 0.015 µg/mL
same,MIC90,[23],≤ 0.015 µg/mL
same,MIC50,[24],0.5 µg/mL
same,MIC90,[24],1 µg/mL
same,Activity,[25],0%
same,MIC50,[26],≤ 0.015 µg/mL
same,MIC90,[26],0.03 µg/mL
same,MIC50,[27],0.03 µg/mL
same,MIC90,[27],0.03 µg/mL
same,MIC50,[28],0.25 µg/mL
same,MIC90,[28],2 µg/mL
same,Activity,[29],0%
same,MIC50,[30],0.25 µg/mL
same,MIC90,[30],2 µg/mL
same,MIC50,[31],0.25 µg/mL
same,MIC90,[31],2 µg/mL
same,Activity,[32],0%
same,MIC50,[33],≤ 0.015 µg/mL
same,MIC90,[33],0.03 µg/mL
same,Activity,[34],0%
same,Activity,[35],0%
same,Activity,[36],0%
same,MIC50,[37],0.5 µg/mL
same,MIC90,[37],1 µg/mL
